Assay results from ChEMBL document CHEMBL1687796, “Synthesis and spectrum of the neoglycoside ACHN-490” (2010).
Converted amounts (≈) assume the structure as drawn.

Tests used:
Acinetobacter baumannii [1] = assay: Antibacterial activity against aminoglycoside-susceptible Acinetobacter baumannii by broth microdilution method; type: functional
Escherichia coli [2] = assay: Antibacterial activity against aminoglycoside-resistant Escherichia coli expressing ANT(2'')-1 by broth microdilution method; type: functional
Method in brief: (§1)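 Clinical aminoglycoside-resistant isolates were each carrying a single aminoglycoside-modifying enzyme. […] MICs were determined by CLSI broth microdilution.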

Escherichia coli [3] = assay: Antibacterial activity against aminoglycoside-resistant Escherichia coli expressing AAC(6')-1 by broth microdilution method; type: functional; method in brief: as §1
Klebsiella pneumoniae [4] = assay: Antibacterial activity against aminoglycoside-resistant Klebsiella pneumoniae expressing AAC(6')-1 by broth microdilution method; type: functional; method in brief: as §1
Escherichia coli [5] = assay: Antibacterial activity against aminoglycoside-resistant Escherichia coli expressing ANT(3)-2 by broth microdilution method; type: functional; method in brief: as §1
Pseudomonas aeruginosa [6] = assay: Antibacterial activity against Pseudomonas aeruginosa expressing AAC(6')-2 by broth microdilution method; type: functional
Enterobacter cloacae = assay: Antibacterial activity against aminoglycoside-resistant Enterobacter cloacae expressing ANT(2'')-I by broth microdilution method
Klebsiella pneumoniae [7] = assay: Antibacterial activity against Klebsiella pneumoniae ATCC 10031 by broth microdilution method; type: functional
Method in brief: (§2)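 MICs were measured by broth microdilution following CLSI guidance. The strains formed a 25-strain screening panel with diverse aminoglycoside resistance mechanisms. The panel included Gram-negative and S. aureus strains carrying key aminoglycoside-modifying enzymes, strains with altered permeability or efflux, and an armA ribosomal methyltransferase strain.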

Escherichia coli [8] = assay: Antibacterial activity against aminoglycoside-resistant Escherichia coli expressing APH(3')-1b by broth microdilution method
Staphylococcus sp. = assay: Antibacterial activity against Staphylococcus spp. by broth microdilution method; type: functional
Method in brief: (§3)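 MICs were determined by CLSI broth microdilution against clinical isolate panels that included aminoglycoside-resistant isolates. […] MIC90 was derived per group and not calculated when n was <10. Imipenem, ceftobiprole, ciprofloxacin and tigecycline MICs were also determined for the resistant isolates.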

Pseudomonas aeruginosa [9] = assay: Antibacterial activity against Pseudomonas aeruginosa expressing ANT(4')-2 by broth microdilution method; type: functional; method in brief: as §2
Klebsiella pneumoniae [10] = assay: Antibacterial activity against aminoglycoside-resistant Klebsiella pneumoniae expressing ANT(2'')-I by broth microdilution method
Citrobacter freundii = assay: Antibacterial activity against aminoglycoside-resistant Citrobacter freundii expressing AAC(3)-2 by broth microdilution method; type: functional; method in brief: as §1
Proteus mirabilis = assay: Antibacterial activity against Proteus mirabilis by broth microdilution method; type: functional; method in brief: as §3
Escherichia coli [11] = assay: Antibacterial activity against Escherichia coli ATCC 25922 by broth microdilution method; type: functional; method in brief: as §2
Klebsiella aerogenes = assay: Antibacterial activity against aminoglycoside-resistant Enterobacter aerogenes expressing AAC(6')-1 by broth microdilution method; type: functional; method in brief: as §1
Acinetobacter baumannii [12] = assay: Antibacterial activity against aminoglycoside-resistant Acinetobacter baumannii expressing APH(3')-6 by broth microdilution method; type: functional; method in brief: as §1
Providencia stuartii = assay: Antibacterial activity against aminoglycoside-resistant Providencia stuartii expressing AAC(2')-1 by broth microdilution method
Escherichia coli [13] = assay: Antibacterial activity against aminoglycoside-resistant Escherichia coli expressing AAC(3)-4 by broth microdilution method; type: functional; method in brief: as §1
Klebsiella sp. = assay: Antibacterial activity against Klebsiella spp. by broth microdilution method; type: functional; method in brief: as §3
[14] = system: Acinetobacter calcoaceticus; assay: Antibacterial activity against aminoglycoside-resistant Acinetobacter calcoaceticus expressing AAC(6')-1 by broth microdilution method; type: functional; method in brief: as §1
Escherichia coli [15] = assay: Antibacterial activity against aminoglycoside-resistant Escherichia coli expressing AAC(3)-2 by broth microdilution method

| SMILES | MIC (Acinetobacter baumannii [1]) | MIC (Escherichia coli [2]) | MIC (Escherichia coli [3]) | MIC (Klebsiella pneumoniae [4]) | MIC (Pseudomonas aeruginosa [6]) | MIC (Enterobacter cloacae) | MIC (Klebsiella pneumoniae [7]) | MIC (Escherichia coli [8]) | MIC50 (Staphylococcus sp.) | MIC90 (Staphylococcus sp.) | MIC (Pseudomonas aeruginosa [9]) | MIC (Klebsiella pneumoniae [10]) | MIC (Citrobacter freundii) | MIC50 (Proteus mirabilis) | MIC90 (Proteus mirabilis) | MIC (Escherichia coli [11]) | MIC (Klebsiella aerogenes) | MIC (Acinetobacter baumannii [12]) | MIC (Providencia stuartii) | MIC (Escherichia coli [13]) | further results |
| --- | --- | --- | --- | --- | --- | --- | --- | --- | --- | --- | --- | --- | --- | --- | --- | --- | --- | --- | --- | --- | --- |
| CN[C@@H]1[C@@H](O)[C@@H](O[C@@H]2[C@@H](O)[C@H](O[C@H]3OC(CNCCO)=CC[C@H]3N)[C@@H](N)C[C@H]2NC(=O)[C@@H](O)CCN)OC[C@]1(C)O [PLAZOMICIN] | 4 µg/mL (≈ 6.75 µM) | 1 µg/mL (≈ 1.69 µM) | 1 µg/mL (≈ 1.69 µM) | 1 µg/mL (≈ 1.69 µM) | 2 µg/mL (≈ 3.37 µM) | 1 µg/mL (≈ 1.69 µM) | 0.25 µg/mL (≈ 0.422 µM) | 0.25 µg/mL (≈ 0.422 µM) | 1 µg/mL (≈ 1.69 µM) | 2 µg/mL (≈ 3.37 µM) | 4 µg/mL (≈ 6.75 µM) | 1 µg/mL (≈ 1.69 µM) | 1 µg/mL (≈ 1.69 µM) | 4 µg/mL (≈ 6.75 µM) | 8 µg/mL (≈ 13.5 µM) | 1 µg/mL (≈ 1.69 µM) | 1 µg/mL (≈ 1.69 µM) | 3 µg/mL (≈ 5.06 µM) | > 64 µg/mL | 1 µg/mL (≈ 1.69 µM) | MIC (Escherichia coli [5]): 2 µg/mL (≈ 3.37 µM); MIC50 (Klebsiella sp.): 0.5 µg/mL (≈ 0.844 µM); MIC90 (Klebsiella sp.): 1 µg/mL (≈ 1.69 µM); MIC [14]: 2 µg/mL (≈ 3.37 µM) |
| NCC[C@H](O)C(=O)N[C@@H]1C[C@H](N)[C@@H](O[C@H]2O[C@H](CN)[C@@H](O)[C@H](O)[C@H]2O)[C@H](O)[C@H]1O[C@H]1O[C@H](CO)[C@@H](O)[C@H](N)[C@H]1O [AMIKACIN] | 2 µg/mL (≈ 3.42 µM) | 4 µg/mL (≈ 6.83 µM) | 30 µg/mL (≈ 51.2 µM) | 30 µg/mL (≈ 51.2 µM) | 4 µg/mL (≈ 6.83 µM) | 2 µg/mL (≈ 3.42 µM) | 0.5 µg/mL (≈ 0.854 µM) | 0.5 µg/mL (≈ 0.854 µM) | 16 µg/mL (≈ 27.3 µM) | > 64 µg/mL | 32 µg/mL (≈ 54.6 µM) | 2 µg/mL (≈ 3.42 µM) | 4 µg/mL (≈ 6.83 µM) | 8 µg/mL (≈ 13.7 µM) | 64 µg/mL (≈ 109 µM) | 2 µg/mL (≈ 3.42 µM) | 30 µg/mL (≈ 51.2 µM) | > 64 µg/mL | 8 µg/mL (≈ 13.7 µM) | 2 µg/mL (≈ 3.42 µM) | MIC (Escherichia coli [15]): 4 µg/mL (≈ 6.83 µM); MIC50 (Klebsiella sp.): 32 µg/mL (≈ 54.6 µM); MIC90 (Klebsiella sp.): > 64 µg/mL; MIC [14]: 32 µg/mL (≈ 54.6 µM) |
